Tests used:
Assay type in all cases: ADME, organism-based
[1] = Plasma concentration in Swiss outbred mouse at […], iv at 0.008 hrs by LC-MS analysis
[2] = (§1) Plasma concentration in Swiss outbred mouse at […], iv at […] by LC-MS analysis
[3] = Plasma concentration in Swiss outbred mouse at […], iv at 0.033 hrs by LC-MS analysis
[4] = Plasma concentration in Swiss outbred mouse at […], iv at 0.08 hrs by LC-MS analysis
[5] = as §1; remark: listed apart in the source
[6] = Plasma concentration in Swiss outbred mouse at […], iv at 0.5 hrs by LC-MS analysis
[7] = Plasma concentration in Swiss outbred mouse at […], iv at 1 hr by LC-MS analysis
[8] = Plasma concentration in Swiss outbred mouse at […], iv at 2 hrs by LC-MS analysis
[9] = Plasma concentration in Swiss outbred mouse at […], iv at 4 hrs by LC-MS analysis
[10] = Plasma concentration in Swiss outbred mouse at […], iv at 7.5 hrs by LC-MS analysis
[11] = Plasma concentration in Swiss outbred mouse at […], iv at 10 hrs by LC-MS analysis
[12] = Plasma concentration in Swiss outbred mouse at […], iv at 24 hrs by LC-MS analysis
[13] = Plasma concentration in Swiss outbred mouse at 48 mg/kg administered via oral gavage at […] by LC-MS analysis
[14] = Plasma concentration in Swiss outbred mouse at 48 mg/kg administered via oral gavage at 0.5 hrs by LC-MS analysis
Method in brief: (§2)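 Single oral administration of 48 mg/kg to male Swiss outbred mice. Plasma concentration-time profile reported as the mean and range of n=2 mice per time point.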

[15] = Plasma concentration in Swiss outbred mouse at 48 mg/kg administered via oral gavage at 1 hr by LC-MS analysis; method in brief: as §2
[16] = Plasma concentration in Swiss outbred mouse at 48 mg/kg administered via oral gavage at 2 hrs by LC-MS analysis; method in brief: as §2
[17] = Plasma concentration in Swiss outbred mouse at 48 mg/kg administered via oral gavage at 4 hrs by LC-MS analysis; method in brief: as §2
[18] = Plasma concentration in Swiss outbred mouse at 48 mg/kg administered via oral gavage at 7.5 hrs by LC-MS analysis; method in brief: as §2
[19] = Plasma concentration in Swiss outbred mouse at 48 mg/kg administered via oral gavage at 10 hrs by LC-MS analysis; method in brief: as §2
[20] = Plasma concentration in Swiss outbred mouse at 48 mg/kg administered via oral gavage at 24 hrs by LC-MS analysis; method in brief: as §2
[21] = Plasma concentration in Sprague-Dawley rat at 1 mg/kg, iv administered as 10 mins infusion measured at 0.08 hrs by LC-MS analysis
Method in brief: (§3)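 Male Sprague Dawley rats were dosed IV (nominal 1 mg/kg; 0.9 mg/kg actual) or orally (nominal 20 mg/kg; 19 mg/kg actual). Plasma concentration–time profiles were determined, with n=2 rats per time point, and mean and range reported.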

[22] = (§4) Plasma concentration in Sprague-Dawley rat at 1 mg/kg, iv administered as 10 mins infusion measured at […] by LC-MS analysis
[23] = as §4; remark: listed apart in the source
[24] = Plasma concentration in Sprague-Dawley rat at 1 mg/kg, iv administered as 10 mins infusion measured at 0.5 hrs by LC-MS analysis; method in brief: as §3
[25] = Plasma concentration in Sprague-Dawley rat at 1 mg/kg, iv administered as 10 mins infusion measured at 1.17 hrs by LC-MS analysis; method in brief: as §3
[26] = Plasma concentration in Sprague-Dawley rat at 1 mg/kg, iv administered as 10 mins infusion measured at 2.67 hrs by LC-MS analysis; method in brief: as §3
[27] = Plasma concentration in Sprague-Dawley rat at 1 mg/kg, iv administered as 10 mins infusion measured at 5.17 hrs by LC-MS analysis; method in brief: as §3
[28] = Plasma concentration in Sprague-Dawley rat at 1 mg/kg, iv administered as 10 mins infusion measured at 10.17 hrs by LC-MS analysis; method in brief: as §3
[29] = Plasma concentration in Sprague-Dawley rat at 1 mg/kg, iv administered as 10 mins infusion measured at 16.17 hrs by LC-MS analysis; method in brief: as §3
[30] = Plasma concentration in Sprague-Dawley rat at 1 mg/kg, iv administered as 10 mins infusion measured at 24.17 hrs by LC-MS analysis; method in brief: as §3
[31] = (§5) Plasma concentration in Sprague-Dawley rat at 20 mg/kg administered via oral gavage at […] by LC-MS analysis
[32] = Plasma concentration in Sprague-Dawley rat at 20 mg/kg administered via oral gavage at 0.5 hrs by LC-MS analysis; method in brief: as §3
[33] = Plasma concentration in Sprague-Dawley rat at 20 mg/kg administered via oral gavage at 1 hr by LC-MS analysis; method in brief: as §3
[34] = as §5; remark: listed apart in the source
[35] = Plasma concentration in Sprague-Dawley rat at 20 mg/kg administered via oral gavage at 4 hrs by LC-MS analysis; method in brief: as §3
[36] = Plasma concentration in Sprague-Dawley rat at 20 mg/kg administered via oral gavage at 5 hrs by LC-MS analysis; method in brief: as §3

- concentration at 0.008 h [1]: 841 nM
- concentration at […] [2]: 310 nM
- concentration at 0.033 h [3]: 149 nM
- concentration at 0.08 h [4]: 80 nM
- concentration at […] [5]: 54 nM
- concentration at 0.5 h [6]: 44 nM
- concentration at 1 h [7]: 43 nM
- concentration at 2 h [8]: 26 nM
- concentration at 4 h [9]: 29 nM
- concentration at 7.5 h [10]: 31 nM
- concentration at 10 h [11]: 23 nM
- concentration at 24 h [12]: 22 nM
- concentration at […] [13]: 171 nM
- concentration at 0.5 h [14]: 812 nM
- concentration at 1 h [15]: 693 nM
- concentration at 2 h [16]: 494 nM
- concentration at 4 h [17]: 132 nM
- concentration at 7.5 h [18]: 239 nM
- concentration at 10 h [19]: 192 nM
- concentration at 24 h [20]: 208 nM
- concentration at 0.08 h [21]: 334 nM
- concentration at […] [22]: 255 nM
- concentration at […] [23]: 71 nM
- concentration at 0.5 h [24]: 36 nM
- concentration at 1.17 h [25]: 29 nM
- concentration at 2.67 h [26]: 20 nM
- concentration at 5.17 h [27]: 35 nM
- concentration at 10.17 h [28]: 29 nM
- concentration at 16.17 h [29]: 25 nM
- concentration at 24.17 h [30]: 20 nM
- concentration at […] [31]: 45.5 nM
- concentration at 0.5 h [32]: 65 nM
- concentration at 1 h [33]: 80 nM
- concentration at […] [34]: 50 nM
- concentration at 4 h [35]: 28 nM
- concentration at 5 h [36]: 27 nM
SMILES: CN(C)CCCNc1ccc(-c2ccc(F)c(Cl)c2)o1

— ChEMBL document CHEMBL4002594, “Novel inhibitors of Plasmodium falciparum based on 2,5-disubstituted furans” (Eur J Med Chem, 2017)
